# Compound activity: PubChem BioAssay, several laboratories
# The list is not random: actives were taken first. Their share in the collection is about 4.2%.
# WT yeast gro inh: growth inhibition of WT strain, primary screen, mitochondrial fusion inhibitor project, WT and mutant strains, chemical genetic | mitochondrial fusion phenotypic screen | inhibition, % at 10 µM | actives 2.1% (n = 190,000) | AID 1362, 2008; in the data active = inhibition above about 58%; tested in S. cerevisiae
# Insulin prom up: insulin promoter activators in MIN6 cells, imaging, high-content screening, mouse beta cells; MIN6 insulin promoter-GFP reporter; active compounds read high; z-score at 5 µM; actives 0.3% (n = 190,000);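 active = z-score above 3 at 5 µM with at least 500 cells counted in the well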
# Cl transport mod: KCC2 cotransporter modulators, thallium flux, primary screen, cell-based, HEK293 KCC2, FluoZin-2 fluorescence, MLSMR; AID 1456, 2008; KCC2 cells, thallium flux FluoZin-2 fluorescence; actives 2.2% (n = 190,000); B-score of Tl+ flux slope (higher = more flux/activation; lower = inhibition) at 10 µM;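 active = thallium flux slope and its plate-corrected score both differing from the plate sample mean at a set confidence after two filtering rounds, in either direction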;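 also: slope of fluorescence scaled to starting intensity during 10 to 20 s after thallium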
# Target sequence (Q9H2X9 whole entry, looked up): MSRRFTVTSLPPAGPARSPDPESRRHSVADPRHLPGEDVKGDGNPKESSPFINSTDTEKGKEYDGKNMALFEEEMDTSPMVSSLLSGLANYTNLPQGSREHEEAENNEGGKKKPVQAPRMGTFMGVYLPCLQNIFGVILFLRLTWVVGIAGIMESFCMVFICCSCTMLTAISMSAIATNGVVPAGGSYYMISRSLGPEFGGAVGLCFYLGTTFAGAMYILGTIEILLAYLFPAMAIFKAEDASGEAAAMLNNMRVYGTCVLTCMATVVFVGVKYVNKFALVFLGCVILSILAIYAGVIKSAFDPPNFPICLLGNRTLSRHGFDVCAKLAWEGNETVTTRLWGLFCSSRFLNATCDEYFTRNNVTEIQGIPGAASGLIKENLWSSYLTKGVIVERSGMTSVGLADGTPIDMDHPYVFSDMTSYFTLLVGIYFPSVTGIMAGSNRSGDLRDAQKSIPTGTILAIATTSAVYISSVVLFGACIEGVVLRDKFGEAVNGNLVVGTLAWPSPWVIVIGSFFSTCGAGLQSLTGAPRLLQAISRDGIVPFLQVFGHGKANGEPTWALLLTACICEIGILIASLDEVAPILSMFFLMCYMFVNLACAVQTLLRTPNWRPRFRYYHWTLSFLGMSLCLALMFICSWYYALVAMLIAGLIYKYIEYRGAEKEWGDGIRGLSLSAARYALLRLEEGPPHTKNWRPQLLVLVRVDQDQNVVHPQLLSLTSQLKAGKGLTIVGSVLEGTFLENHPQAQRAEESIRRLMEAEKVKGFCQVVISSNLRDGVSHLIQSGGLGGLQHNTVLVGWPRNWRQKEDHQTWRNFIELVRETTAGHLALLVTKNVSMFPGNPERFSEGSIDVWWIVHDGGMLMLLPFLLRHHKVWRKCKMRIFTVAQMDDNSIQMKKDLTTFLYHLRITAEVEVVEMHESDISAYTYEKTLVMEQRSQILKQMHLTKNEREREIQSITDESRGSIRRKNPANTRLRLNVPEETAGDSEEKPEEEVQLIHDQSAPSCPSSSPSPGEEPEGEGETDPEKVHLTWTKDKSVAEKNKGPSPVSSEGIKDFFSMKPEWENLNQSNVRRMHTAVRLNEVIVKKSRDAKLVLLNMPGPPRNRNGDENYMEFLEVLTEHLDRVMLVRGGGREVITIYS
# SKKanGAS inh: S. pyogenes SKKanGAS growth inhibitors in kanamycin, primary screen, streptokinase expression inhibitor project, SKKanGAS strain, BacTiter-Glo luminescence; actives 1.3% (n = 300,000); 6 h; AID 1662, 2009; inhibition, % at 7.5 µM;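 active = mean replicate score, as percent of positive control median, at least 50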;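 also: strain carries kanamycin resistance gene driven by streptokinase promoter and grows in 40 µg/ml kanamycin; loss of luminescence reflects streptokinase promoter inhibition or plain growth inhibition; 0% = median of DMSO wells and 100% = positive control at its reference dose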
# Autophagy HCS: autophagy modulators in MEF cells, primary screen, imaging, high-content, MEF GFP-LC3; MEF GFP-LC3 puncta imaging; test concentration mostly 10 µM; actives 0.98% (n = 190,000); calls only at 10 µM (by protocol); AID 463193, 2010;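 active = percentage of spot-positive cells more than 3 SD above its plate mean, without a fluorescence outlier flag or 80% toxicity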;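 also: spot-positive cell cutoff set from DMSO-treated cells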
# Rad51 HR inh: human RAD51 strand exchange inhibitors, primary screen, biochemical, fluorescence; inhibition, % at 10 µM; AID 1385, 2008; DNA repair protein RAD51 homolog 1 (Homo sapiens), Q06609; hRad51 DNA strand exchange, fluorescence dequenching; actives 0.085% (n = 200,000);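 active = inhibition above 40% at the single screening dose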;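 also: 0% = DMSO control wells and 100% = blanks with heterologous ssDNA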
#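 Assay system: Human Rad51 nucleoprotein filaments preassembled on unlabelled ssDNA | Reagent: Donor/quencher-labelled 47-bp dsDNA substrate | Doses: One concentration, 10 µM final | Times: 37 °C 15-min filament assembly, 30-min compound preincubation, 15-min exchange | Technique: Fluorescein emission 520 nm, excitation 485 nm | Benchmarks: Plate control and blank wells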
# Active calls of the source: *; i = inactive; ? = inconclusive; nt = not tested or not shown; + = active, no number.
SMILES,WT yeast gro inh,Insulin prom up,Cl transport mod,SKKanGAS inh,Autophagy HCS,Rad51 HR inh
COc1cc(Nc2nc(-c3ccccc3)c3cc(C)ccc3n2)cc(OC)c1OC,73*,-1.5,nt,26,i,nt
N#C/C(=C(/O)CN1CCCC1)c1nc(-c2ccccc2)cs1,nt,0.77,0.17,0,nt,-10
O=C(/C=C/c1cccc(Br)c1)N1CCN(c2ccccn2)CC1,22,-0.04,-1.8,-5,i,nt
COc1ccc2c(c1)c(=O)oc1c(C)c(OCc3ccc(C(=O)O)cc3)ccc12,nt,nt,nt,52*,nt,nt
COC(=O)c1ccccc1NC(=S)NC(=O)COc1ccc(C)cc1,nt,nt,3.2,7,i,7
COC(=O)c1cc2n(n1)CCN(Cc1ccccc1F)C2=O,52,0.33,2.2,nt,i,-2
CCO[C@@H]1OC(C(=O)NCc2ccccc2)=C[C@H](c2csc3ccccc23)[C@H]1CCCO,39,-0.84,-2.9*,19,i,nt
CCN(CC(=O)Nc1c(F)cccc1F)C(=O)C1CCN(c2ncnc3sc(C)c(C)c23)CC1,nt,nt,nt,8,nt,nt
Cc1cccc(NC(=S)NNC(=O)c2sccc2C)c1,1,-0.33,1.9,4,i,2
O=C(OCc1nc2ccccc2s1)c1cccc(S(=O)(=O)N2CCOCC2)c1,-1,0.44,-5.1*,-4,i,-3
CC[n+]1c(/C=C/Nc2ccccc2)sc2ccccc21,-1,?,0.9,4,i,3
O=C1NCCc2c1[nH]c1c(Cl)ccc(Cl)c21,89*,0.4,-0.56,-8,i,9
Cn1c(=O)c2c(ncn2CC(O)CNc2ccc(F)cc2)n(C)c1=O (stereo not drawn),nt,-0.64,0.85,-6,nt,19
COc1ccc(/C=N/NC(=O)CN2CCSCC2)cc1C,5,0.5,1.5,0,i,3
COc1ccccc1NS(=O)(=O)c1cccc(C(=O)NCc2ccco2)c1,8,0.42,0.5,0,i,16
COCCN(C(=O)Cc1cccs1)C(C(=O)NCc1ccc(OC)cc1)c1ccc(C(C)C)cc1 (stereo not drawn),61*,0.75,-3.2,11,i,0
O=C(OC(c1ccccc1)c1nccc2ccccc12)c1cccc([N+](=O)[O-])c1 (stereo not drawn),67*,-0.15,-0.74,1,i,-14
C=CCn1c(SCCOc2ccc(OC)cc2)nnc1C(C)NC(=O)Cc1ccc(OC)cc1 (stereo not drawn),-11,4.2*,0.0066,6,i,8
CC(C)(C)c1cc(NCc2ccccn2)n2ncc(-c3ccc(Cl)cc3)c2n1,nt,-0.91,0.069,85*,nt,-19
CCSc1nnc(NC(=O)c2cnccn2)s1,nt,0.4,nt,4,nt,-7
Cc1ccnc(N/C=C(\C#N)c2nc(-c3cccc(Br)c3)cs2)c1,8,nt,nt,-10,+,i
O=C(CCC1CCCC1)NC1CCCCC1,-10,0.07,nt,7,i,-9
O=C1NCN(c2ccccc2)C12CCN(CCCC(c1ccc(F)cc1)c1ccc(F)cc1)CC2,73*,-0.77,-0.11,3,+,21
COc1cccc(NC(=S)N(CCCN2CCCC2)Cc2cccn2Cc2ccc(Cl)cc2)c1,59*,-1.6,0.66,0,i,nt
O=C(CCC(=O)Nc1ccc(Br)cc1)N/N=C/c1ccccc1O,nt,nt,nt,83*,nt,nt
SMILES,WT yeast gro inh,Insulin prom up,Cl transport mod,SKKanGAS inh,Autophagy HCS,Rad51 HR inh
COc1ccccc1CC(=O)NC1CC(C)(C)NC(C)(C)C1,6,3.6*,-0.34,4,i,nt
O=S(=O)(NCc1csc(-c2cccs2)n1)c1cccs1,nt,-1.1,-4.1,-23,nt,nt
O=C1Nc2ccc(F)cc2C12Nc1ccccc1-c1nnc(SCc3ccccc3F)nc1O2 (stereo not drawn),42,-0.18,nt,5,i,-9
Cc1ccc(C(=O)NC(=S)N2CCN(C)CC2)cc1,-6,0.53,1.8,-8,i,nt
CN(CC(=O)Nc1ccccc1-c1ccccc1)Cc1ccccc1Cl,70*,0.01,0.44,38,i,0
O=c1cc(N2CCCCC2)c(-c2ccccc2)n[nH]1,12,-0.07,0.55,5,i,16
O=C(Nc1nnc(C2=COCCO2)o1)c1ccc(F)cc1,nt,nt,nt,24,nt,nt
CCc1cccc2c(SCC(=O)NCC3CCCO3)nc(-c3ccc(F)cc3)nc12 (stereo not drawn),11,-0.12,nt,0,+,-2
CN(c1cccc(Cl)c1)S(=O)(=O)c1cccc(C(=O)Nc2nc3ccccc3[nH]2)c1,39,-1.6,0.12,90*,i,14
COC(=O)CC1C(=O)NCCN1C(=O)c1cc([N+](=O)[O-])ccc1Cl (stereo not drawn),nt,nt,nt,-1,nt,nt
CCOc1nc(-c2ccc(OC)cc2)ccc1-c1noc(-c2cccnc2)n1,nt,nt,-0.063,nt,i,nt
CCCCNC(=O)Cn1nc(Cc2ccncc2)c2ccccc2c1=O,nt,nt,nt,0,nt,nt
CN(C)c1ccc(/C=C(/C#N)C(=O)NCc2ccccc2)o1,-4,16*,-1.9,6,+,nt
Cc1cc(NCc2ccccc2)nc(-c2ccccc2O)n1,62*,-1.2,-0.13,17,i,3
CC(C)(C)NS(=O)(=O)c1cnc(Cl)c(Cl)c1,60*,nt,nt,1,i,-2
Cc1cccc(NC(=O)c2sc(Cl)nc2-c2ccccc2)c1,8,1.9,0.29,67*,i,-2
Cc1ccccc1/C=c1\s/c(=C\C(=O)C(C)(C)C)[nH]c1=O,-11,1.2,10*,-4,i,11
CCN(CC)CCNC(=O)Cn1c(-c2ccccn2)nc2ccccc21,61*,0.57,0.54,-1,i,3
COc1cccc(C(=O)N2CCN(C(=O)COc3ccc4ccccc4c3)CC2)c1,nt,nt,nt,2,nt,nt
Cc1cccc(C(=O)NC(=S)Nc2ccccc2C(=O)O)c1,22,0.27,-0.087,6,i,nt
CC(C)Cn1c(N)c(C(=O)COC(=O)CC23CC4CC(CC(C4)C2)C3)c(=O)n(C)c1=O,85*,?,-0.61,23,i,-3
N/C(=N\OC(=O)c1ccccc1Cl)c1ccccc1,5,-0.16,nt,-2,i,3
O=C(COC(=O)c1cc(S(=O)(=O)N2CCOCC2)ccc1F)NCc1ccco1,nt,nt,nt,4,nt,nt
O=C1c2ccccc2NC(c2ccc(-c3ccc(Br)cc3)o2)N1O (stereo not drawn),0,-0.03,8.6*,10,i,-1
